For assay [1], the target named is Dual specificity mitogen-activated protein kinase kinase 7 (Homo sapiens) (UniProt O14733). Description: Binding affinity to wild-type human full length MKK7 (M1 to R419 residues) expressed in mammalian expression system assessed as residual binding level at 1 uM by Kinomescan method relative to control. The method, boiled down:
(§1)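 KinomeScan, an active site-directed competition binding panel of 468 kinases. The test compound was at 1 μM. The readout is remaining kinase binding as a percentage of the DMSO control. Scores above 35% were treated as weak binding and not listed.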

Assay [2] deals with STE20-like serine/threonine-protein kinase (Homo sapiens) (UniProt Q9H2G2). The experiment in a line: Binding affinity to wild-type human partial length SLK (S14 to A307 residues) expressed in bacterial expression system assessed as residual binding level at 1 uM by Kinomescan method relative to control.
The target in assay [3] is NUAK family SNF1-like kinase 2 (Homo sapiens) (UniProt Q9H093). The experiment in a line: Binding affinity to wild-type human partial length SNARK (P22 to A333 residues) expressed in mammalian expression system assessed as residual binding level at 1 uM by Kinomescan method relative to control.
Assay [4] addresses Receptor-interacting serine/threonine-protein kinase 2 (Homo sapiens) (UniProt O43353). Description: Binding affinity to wild-type human partial length RIPK2 (M1 to K310 residues) expressed in bacterial expression system assessed as residual binding level at 1 uM by Kinomescan method relative to control.
In assay [5] the test system is Phosphatidylinositol 4,5-bisphosphate 3-kinase catalytic subunit alpha isoform (Homo sapiens), P42336 [H1047L]. The experiment in a line: Binding affinity to human partial length PIK3CA H1047L mutant (R108 to N1068 residues) expressed in mammalian expression system assessed as residual binding level at 1 uM by Kinomescan method relative to control. Summed up: (§2)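 KinomeScan active site-directed competition binding panel (468 kinases), compound tested at 1 μM. Result expressed as remaining kinase signal versus DMSO control (percent of control).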

The target of assay [6] is Mitogen-activated protein kinase 4 (Homo sapiens) (UniProt P31152). The experiment in a line: Binding affinity to wild-type human partial length ERK4 (M1 to L365 residues) expressed in bacterial expression system assessed as residual binding level at 1 uM by Kinomescan method relative to control.
The target in assay [7] is Macrophage-stimulating protein receptor (Homo sapiens) (UniProt Q04912). Description: Binding affinity to wild-type human partial length MST1R (I1057 to L1363 residues) expressed in bacterial expression system assessed as residual binding level at 1 uM by Kinomescan method relative to control.
For assay [8], the target named is Receptor tyrosine-protein kinase erbB-4 (Homo sapiens) (UniProt Q15303). Description: Binding affinity to wild-type human partial length ERBB4 (L690 to K994 residues) expressed in bacterial expression system assessed as residual binding level at 1 uM by Kinomescan method relative to control. Summed up:
(§3)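 Active-site-directed competition binding panel of 468 kinases (KinomeScan), compound at 1 μM. The read-out is kinase remaining bound, given as a percentage of the DMSO control. […]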

In assay [9] the target is Serine/threonine-protein kinase ULK2 (Homo sapiens) (UniProt Q8IYT8). Description: Binding affinity to wild-type human partial length ULK2 (M1 to S301 residues) expressed in mammalian expression system assessed as residual binding level at 1 uM by Kinomescan method relative to control.
Assay [10] deals with Glycogen synthase kinase-3 alpha (Homo sapiens) (UniProt P49840). The experiment in a line: Binding affinity to wild-type human full length GSK3A (M1 to S483 residues) expressed in bacterial expression system assessed as residual binding level at 1 uM by Kinomescan method relative to control. The method, boiled down: (§4)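 Active-site-directed KinomeScan competition binding panel covering 468 kinases, compound tested at 1 μM. Each readout is the kinase signal remaining with compound, expressed as a percentage of the DMSO control. […]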

The target in assay [11] is Tyrosine-protein kinase JAK3 (Homo sapiens) (UniProt P52333). Description: Binding affinity to wild-type human partial length JAK3 JH1 catalytic domain (I781 to S1124 residues) expressed in mammalian expression system assessed as residual binding level at 1 uM by Kinomescan method relative to control. The method, boiled down: as §3
Assay [12] has as its target Dual specificity mitogen-activated protein kinase kinase 2 (Homo sapiens) (UniProt P36507). Description: Binding affinity to wild-type human full length MEK2 (M1 to V400 residues) expressed in mammalian expression system assessed as residual binding level at 1 uM by Kinomescan method relative to control. The method, boiled down:
as §1

Assay [13] concerns the target Casein kinase I isoform epsilon (Homo sapiens) (UniProt P49674). The experiment in a line: Binding affinity to wild-type human full length CSNK1E (M1 to K416 residues) expressed in bacterial expression system assessed as residual binding level at 1 uM by Kinomescan method relative to control. Summed up: as §4
Assay [14] concerns the target Atypical kinase COQ8A, mitochondrial (Homo sapiens) (UniProt Q8NI60). Description: Binding affinity to wild-type human full length ADCK3 (M280 to Q647 residues) expressed in bacterial expression system assessed as residual binding level at 1 uM by Kinomescan method relative to control. The method, boiled down:
as §4

Assay [15] concerns the target Serine/threonine-protein kinase 25 (Homo sapiens) (UniProt O00506). Description: Binding affinity to wild-type human partial length YSK1 (V14 to H295 residues) expressed in bacterial expression system assessed as residual binding level at 1 uM by Kinomescan method relative to control.
In assay [16] the test system is Receptor-type tyrosine-protein kinase FLT3 (Homo sapiens), P36888 [D835Y]. The experiment in a line: Binding affinity to human partial length FLT3 D835Y mutant (Q580 to Y969 residues) expressed in bacterial expression system assessed as residual binding level at 1 uM by Kinomescan method relative to control. The method, boiled down:
as §2

Assay [17] deals with Mitogen-activated protein kinase 3 (Homo sapiens) (UniProt P27361). The experiment in a line: Binding affinity to wild-type human full length ERK1 (M1 to P379 residues) expressed in bacterial expression system assessed as residual binding level at 1 uM by Kinomescan method relative to control. The method, boiled down:
as §4

Assay [18] addresses Serine/threonine-protein kinase PLK3 (Homo sapiens) (UniProt Q9H4B4). Description: Binding affinity to wild-type human partial length PLK3 (A42 to L334 residues) expressed in mammalian expression system assessed as residual binding level at 1 uM by Kinomescan method relative to control.
Assay [19] addresses Ephrin type-A receptor 6 (Homo sapiens) (UniProt Q9UF33). The experiment in a line: Binding affinity to wild-type human partial length EPHA6 (Y700 to E1046 residues) expressed in bacterial expression system assessed as residual binding level at 1 uM by Kinomescan method relative to control.
Assay [20] concerns the target Serine/threonine-protein kinase RIO2 (Homo sapiens) (UniProt Q9BVS4). The experiment in a line: Binding affinity to wild-type human partial length RIOK2 (M1 to D313 residues) expressed in mammalian expression system assessed as residual binding level at 1 uM by Kinomescan method relative to control.
Assay [21] addresses Hepatocyte growth factor receptor (Homo sapiens) (UniProt P08581). The experiment in a line: Binding affinity to wild-type human partial length MET (D1010 to S1367 residues) expressed in bacterial expression system assessed as residual binding level at 1 uM by Kinomescan method relative to control.

Serine/threonine-protein kinase RIO2 (Homo sapiens), sequence (Q9BVS4 whole entry, looked up, the tested form may be a part): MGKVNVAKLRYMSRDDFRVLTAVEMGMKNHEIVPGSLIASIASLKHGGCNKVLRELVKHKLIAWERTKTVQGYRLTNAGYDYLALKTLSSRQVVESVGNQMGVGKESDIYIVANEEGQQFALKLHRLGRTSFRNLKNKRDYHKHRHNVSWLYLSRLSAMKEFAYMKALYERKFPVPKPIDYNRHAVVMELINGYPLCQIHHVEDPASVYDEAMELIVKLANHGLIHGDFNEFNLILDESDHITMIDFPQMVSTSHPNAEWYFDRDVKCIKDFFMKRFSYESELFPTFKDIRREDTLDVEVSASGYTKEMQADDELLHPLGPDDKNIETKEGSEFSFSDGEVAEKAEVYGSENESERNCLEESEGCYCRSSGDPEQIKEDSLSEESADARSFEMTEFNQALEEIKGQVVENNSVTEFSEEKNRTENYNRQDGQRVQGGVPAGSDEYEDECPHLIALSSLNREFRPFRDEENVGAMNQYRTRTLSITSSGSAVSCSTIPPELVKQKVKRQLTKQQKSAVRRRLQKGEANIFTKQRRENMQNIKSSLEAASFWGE
Dual specificity mitogen-activated protein kinase kinase 7 (Homo sapiens), sequence (O14733 whole entry, the tested form may be a part): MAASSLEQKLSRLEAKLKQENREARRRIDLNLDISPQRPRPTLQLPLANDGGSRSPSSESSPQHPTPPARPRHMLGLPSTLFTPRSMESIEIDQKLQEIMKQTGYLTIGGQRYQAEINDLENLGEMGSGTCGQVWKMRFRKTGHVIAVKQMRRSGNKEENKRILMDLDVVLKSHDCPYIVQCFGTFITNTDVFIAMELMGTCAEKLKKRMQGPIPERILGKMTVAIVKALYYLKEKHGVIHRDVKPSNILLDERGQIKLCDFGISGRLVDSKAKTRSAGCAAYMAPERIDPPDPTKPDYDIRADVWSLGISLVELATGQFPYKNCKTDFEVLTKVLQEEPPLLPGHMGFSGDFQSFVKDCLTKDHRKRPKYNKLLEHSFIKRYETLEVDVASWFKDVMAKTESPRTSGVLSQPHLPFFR
Serine/threonine-protein kinase 25 (Homo sapiens), sequence (O00506 whole entry, looked up, the tested form may be a part): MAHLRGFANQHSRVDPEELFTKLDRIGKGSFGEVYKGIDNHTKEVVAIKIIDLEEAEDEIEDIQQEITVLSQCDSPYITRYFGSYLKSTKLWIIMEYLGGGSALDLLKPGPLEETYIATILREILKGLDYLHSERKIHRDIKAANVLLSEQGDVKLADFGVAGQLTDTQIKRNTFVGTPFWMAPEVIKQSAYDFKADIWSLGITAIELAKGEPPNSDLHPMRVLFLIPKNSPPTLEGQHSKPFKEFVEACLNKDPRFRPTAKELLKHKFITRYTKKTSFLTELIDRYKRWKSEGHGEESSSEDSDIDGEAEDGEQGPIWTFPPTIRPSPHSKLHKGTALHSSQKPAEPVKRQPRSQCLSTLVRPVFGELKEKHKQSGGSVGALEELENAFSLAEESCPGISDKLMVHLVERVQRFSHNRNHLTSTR
Macrophage-stimulating protein receptor (Homo sapiens), sequence (Q04912 25-304 limits assumed): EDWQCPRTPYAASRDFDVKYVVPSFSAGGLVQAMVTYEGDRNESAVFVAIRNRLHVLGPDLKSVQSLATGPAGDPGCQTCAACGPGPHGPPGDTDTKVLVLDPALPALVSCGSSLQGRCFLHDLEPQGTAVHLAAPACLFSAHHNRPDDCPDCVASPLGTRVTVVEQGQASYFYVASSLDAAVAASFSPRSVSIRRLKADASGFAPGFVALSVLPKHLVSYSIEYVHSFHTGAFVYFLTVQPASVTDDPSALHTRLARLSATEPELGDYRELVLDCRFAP
Macrophage-stimulating protein receptor (Homo sapiens), sequence (Q04912 310-1400 limits assumed): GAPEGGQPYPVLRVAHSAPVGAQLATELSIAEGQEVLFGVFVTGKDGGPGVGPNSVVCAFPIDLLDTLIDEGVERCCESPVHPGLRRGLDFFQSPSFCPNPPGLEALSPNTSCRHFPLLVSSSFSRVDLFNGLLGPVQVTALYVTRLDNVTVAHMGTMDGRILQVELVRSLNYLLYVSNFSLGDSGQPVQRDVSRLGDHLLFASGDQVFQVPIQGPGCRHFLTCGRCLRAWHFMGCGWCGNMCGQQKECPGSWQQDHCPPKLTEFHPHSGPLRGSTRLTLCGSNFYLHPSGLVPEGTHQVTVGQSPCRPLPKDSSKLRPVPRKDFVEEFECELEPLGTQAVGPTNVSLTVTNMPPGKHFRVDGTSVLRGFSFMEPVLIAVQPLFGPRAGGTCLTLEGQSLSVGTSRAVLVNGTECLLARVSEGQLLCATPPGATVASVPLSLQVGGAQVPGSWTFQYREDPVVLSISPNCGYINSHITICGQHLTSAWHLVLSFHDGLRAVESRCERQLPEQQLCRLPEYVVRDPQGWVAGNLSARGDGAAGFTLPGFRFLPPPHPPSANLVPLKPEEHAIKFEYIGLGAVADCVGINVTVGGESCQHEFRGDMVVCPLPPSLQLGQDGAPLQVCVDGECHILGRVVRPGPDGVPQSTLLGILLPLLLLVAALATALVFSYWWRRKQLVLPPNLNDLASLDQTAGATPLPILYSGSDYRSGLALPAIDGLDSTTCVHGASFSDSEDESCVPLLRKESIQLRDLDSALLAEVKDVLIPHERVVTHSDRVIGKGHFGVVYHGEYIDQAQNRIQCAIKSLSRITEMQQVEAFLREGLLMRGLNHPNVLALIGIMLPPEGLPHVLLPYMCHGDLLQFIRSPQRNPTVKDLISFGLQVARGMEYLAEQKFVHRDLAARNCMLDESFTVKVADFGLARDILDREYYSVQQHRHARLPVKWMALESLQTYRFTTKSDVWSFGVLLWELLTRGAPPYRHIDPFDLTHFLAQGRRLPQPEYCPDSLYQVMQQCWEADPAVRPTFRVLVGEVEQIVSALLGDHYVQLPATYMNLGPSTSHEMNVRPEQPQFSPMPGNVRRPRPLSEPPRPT
Phosphatidylinositol 4,5-bisphosphate 3-kinase catalytic subunit alpha isoform (Homo sapiens), P42336 [H1047L], sequence (P42336 whole entry H1047L, the tested form may be a part, canonical isoform): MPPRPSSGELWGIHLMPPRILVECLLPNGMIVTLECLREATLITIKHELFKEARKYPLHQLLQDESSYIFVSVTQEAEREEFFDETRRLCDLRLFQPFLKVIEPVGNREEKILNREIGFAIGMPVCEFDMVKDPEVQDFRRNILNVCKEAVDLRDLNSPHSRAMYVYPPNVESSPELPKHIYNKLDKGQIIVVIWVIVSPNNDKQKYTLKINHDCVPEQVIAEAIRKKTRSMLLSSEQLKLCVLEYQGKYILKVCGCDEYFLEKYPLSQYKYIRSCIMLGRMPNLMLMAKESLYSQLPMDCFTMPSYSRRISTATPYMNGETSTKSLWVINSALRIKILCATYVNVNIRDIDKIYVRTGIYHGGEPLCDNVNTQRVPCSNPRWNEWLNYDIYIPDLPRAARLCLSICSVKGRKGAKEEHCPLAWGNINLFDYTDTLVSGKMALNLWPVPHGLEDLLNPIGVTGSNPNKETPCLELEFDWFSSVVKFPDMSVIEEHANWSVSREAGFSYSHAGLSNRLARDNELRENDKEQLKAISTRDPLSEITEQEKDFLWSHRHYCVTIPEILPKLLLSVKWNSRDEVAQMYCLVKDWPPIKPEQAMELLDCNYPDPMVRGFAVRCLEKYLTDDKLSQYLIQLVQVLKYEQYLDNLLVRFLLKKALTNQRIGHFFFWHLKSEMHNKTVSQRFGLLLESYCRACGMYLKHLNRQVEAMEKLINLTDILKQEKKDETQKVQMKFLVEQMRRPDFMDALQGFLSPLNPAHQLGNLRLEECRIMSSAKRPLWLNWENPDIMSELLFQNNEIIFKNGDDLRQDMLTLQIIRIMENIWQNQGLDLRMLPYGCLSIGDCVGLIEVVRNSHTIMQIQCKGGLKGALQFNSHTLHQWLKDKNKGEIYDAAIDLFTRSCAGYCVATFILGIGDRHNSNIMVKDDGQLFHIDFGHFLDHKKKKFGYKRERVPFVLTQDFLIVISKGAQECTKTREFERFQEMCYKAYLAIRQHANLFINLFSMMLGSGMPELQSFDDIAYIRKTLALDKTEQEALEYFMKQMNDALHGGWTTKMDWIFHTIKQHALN
Glycogen synthase kinase-3 alpha (Homo sapiens), sequence (P49840 2-483 limits assumed): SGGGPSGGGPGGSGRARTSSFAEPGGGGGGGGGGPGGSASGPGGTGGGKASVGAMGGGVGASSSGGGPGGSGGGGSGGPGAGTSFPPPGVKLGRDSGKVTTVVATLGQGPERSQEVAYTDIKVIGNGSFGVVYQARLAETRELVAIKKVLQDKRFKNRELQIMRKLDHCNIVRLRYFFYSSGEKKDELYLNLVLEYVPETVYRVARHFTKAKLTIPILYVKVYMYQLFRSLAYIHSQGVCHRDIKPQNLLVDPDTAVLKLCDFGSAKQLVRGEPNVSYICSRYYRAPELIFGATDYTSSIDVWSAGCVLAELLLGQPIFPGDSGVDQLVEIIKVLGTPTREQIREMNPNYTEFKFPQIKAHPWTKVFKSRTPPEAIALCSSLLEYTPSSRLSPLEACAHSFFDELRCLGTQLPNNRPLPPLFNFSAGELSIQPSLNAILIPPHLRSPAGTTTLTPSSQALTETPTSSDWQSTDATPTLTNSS
Atypical kinase COQ8A, mitochondrial (Homo sapiens), sequence (Q8NI60 163-647 limits assumed): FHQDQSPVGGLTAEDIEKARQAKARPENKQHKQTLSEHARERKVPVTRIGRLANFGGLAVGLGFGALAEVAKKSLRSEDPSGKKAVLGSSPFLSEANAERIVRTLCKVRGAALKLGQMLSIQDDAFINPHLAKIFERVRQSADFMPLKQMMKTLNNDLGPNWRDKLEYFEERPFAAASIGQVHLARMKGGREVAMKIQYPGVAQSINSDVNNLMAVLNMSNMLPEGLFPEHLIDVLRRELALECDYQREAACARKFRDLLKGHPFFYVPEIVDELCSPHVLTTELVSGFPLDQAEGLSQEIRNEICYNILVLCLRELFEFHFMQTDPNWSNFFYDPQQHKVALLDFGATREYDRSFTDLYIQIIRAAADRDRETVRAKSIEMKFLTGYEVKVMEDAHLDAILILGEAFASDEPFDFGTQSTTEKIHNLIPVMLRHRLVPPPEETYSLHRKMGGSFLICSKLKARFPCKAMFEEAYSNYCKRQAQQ

As for `C=CC(=O)Nc1ccccc1Nc1nc(Nc2ccc(N3CCN(C)CC3)cc2)ncc1C(=O)Nc1c(C)cccc1Cl`, the Activity amounted to 96% in assay [1]; 100% in [2]; 100% in assay [3]; 100% in [4]; 71% in [5]; 100% in assay [6]. The Activity in [7] stood at 100%; in [8] it was 6.6%; in assay [9], 100%; in [10], 100%; in assay [11] it was 88%; in assay [12] it was 93%. Besides, the Activity in assay [13], in [14], in assay [15], in [16], in assay [17] and in assay [18] was 100% in each case. Moreover, the Activity in assay [19], in assay [20] and in [21] was 100% each time.

Source of the values: ChEMBL document CHEMBL4354843, “Structure-Based Design of a Potent and Selective Covalent Inhibitor for SRC Kinase That Targets a P-Loop Cysteine” (J Med Chem, 2020).
